ChEMBL document CHEMBL3244043, “Nucleoside 5'-monophosphate analogues. Synthesis of 5'-sulfamino-5'-deoxynucleosides” (J Med Chem, 1978)
Calls of active or inactive are those of the source. The rule behind the calls is not given here.

How the values were obtained:
[1] = Drug degradation in HCl assessed as hydrolysis of 5'-sulfamino group to form amino nucleoside at 23 degC after 24 hrs; assay type: physicochemical; details: read-out: Drug degradation
How it was run: (§1)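 Compound held in 0.1 M HCl at 23 °C for 24 h. Hydrolysis reported as percent cleavage of the 5'-sulfamino group, giving the amino nucleoside, and of the glycosidic bond, giving adenine.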

L1210 [2] = test: Cytotoxicity against mouse L1210 cells assessed as cell growth at 1 x 10^-4 M; assay type: functional, cell-based
[3] = Drug degradation in HCl assessed as hydrolysis of glycosidic linkage to form adenine at 23 degC after 24 hrs; assay type: physicochemical; details: read-out: Drug degradation; how it was run: as §1
Human alphaherpesvirus 1 [4] = test: Antiviral activity against Herpes simplex virus type 1 infected in African green monkey CV1 cells assessed as inhibition of viral replication at 10^-4 M; assay type: functional, organism-based; details: CV-1
[5] = Stability of the compound in NaOH assessed as cleavage of sulfamino group at 23 degC after 24 hrs; assay type: physicochemical
How it was run: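 Compound exposed to 0.1 M NaOH at 23 °C for 24 h, then examined for any cleavage of the 5'-sulfamino group.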

Escherichia coli [6] = test: Antibacterial activity against Escherichia coli B assessed as growth inhibition at 1 x 10^-3 M relative to control; assay type: functional; details: read-out: GI
L1210 [7] = test: Cytotoxicity against mouse L1210 cells assessed as growth inhibition at 1 x 10^-3 M; assay type: functional, cell-based
Escherichia coli [8] = test: Antibacterial activity against Escherichia coli K-12 assessed as growth inhibition at 1 x 10^-3 M relative to control; assay type: functional; details: read-out: GI
Enterococcus faecalis = test: Antibacterial activity against Streptococcus faecalis assessed as growth inhibition at 1 x 10^-3 M relative to control; assay type: functional; details: read-out: GI
Human alphaherpesvirus 1 [9] = test: Antiviral activity against Herpes simplex virus type 1 infected in African green monkey CV1 cells assessed as inhibition of viral replication at 1 x 10^-5 M relative to control; assay type: functional; details: Human alphaherpesvirus 1, CV-1
[10] = Cytotoxicity against African green monkey CV1 cells assessed as effect on cell growth at 1 x 10^-4 M; assay type: cell-based; details: chlorocebus aethiops, cv-1, 100 µM
Human alphaherpesvirus 1 [11] = test: Antiviral activity against Herpes simplex virus type 1 infected in African green monkey CV1 cells assessed as inhibition of viral replication at 1 x 10^-4 M relative to control; assay type: functional; details: Human alphaherpesvirus 1, CV-1

Row | degraded at 24 h [1] [%] | degraded at 24 h [3] [%] | Stability [5] | SMILES | Activity (L1210 [2]) | inhibition (Human alphaherpesvirus 1 [4]) | inhibition of growth at 1000 µM (Escherichia coli [6]) [%] | growth inhibition (GI) (L1210 [7]) | inhibition of growth at 1000 µM (Escherichia coli [8]) [%] | inhibition of growth at 1000 µM (Enterococcus faecalis) [%] | inhibition at 10 µM (Human alphaherpesvirus 1 [9]) [%] | Activity [10] | inhibition at 100 µM (Human alphaherpesvirus 1 [11]) [%]
1 | 0.75 | 16 | Stable | Nc1ncnc2c1ncn2[C@@H]1O[C@H](CNS(=O)(=O)O)[C@@H](O)[C@H]1O | inactive | inactive | < 10 | inactive | < 10 | < 10 |  |  | 
2 | 2.4 |  | Stable | Cc1cn([C@H]2C[C@H](O)[C@@H](CNS(=O)(=O)O)O2)c(=O)[nH]c1=O | inactive |  | < 10 | inactive | < 10 | < 10 | 35 | Non-toxic | 70
